Experimental findings from ChEMBL document CHEMBL4033658, “Design and expeditious synthesis of organosilanes as potent antivirals targeting multidrug-resistant influenza A viruses” (Eur J Med Chem, 2017) are described below.

Data set [1] can be described thus: Antiviral activity against Influenza A virus A/WSN/33(H1N1) infected in MDCK cells expressing ST6Gal 1 preincubated with virus and cells for 30 mins followed viral infection measured after 2 to 3 days by naphthalene black dye-based plaque reduction assay. The class given is functional, cell-based, Influenza A virus (A/WSN/1933(H1N1)).
Data set [2] is described as follows: Selectivity index, ratio of CC50 for MDCK cells to EC50 for Influenza A virus A/WSN/33 (H1N1). The following applies: dog, read-out: Ratio CC50/EC50. Type of data set: toxicity.
Data set [3] has as its system Influenza A virus. Put plainly: Inhibition of Influenza A virus AM2 proton channel expressed in Xenopus laevis frog oocytes at 100 uM after 2 mins by electrophysiological two-electrode voltage clamp assay. Type of data set: cell-based. In short, it runs like this:
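Two-electrode voltage clamp on oocytes microinjected with RNA for AM2-WT or AM2-S31N. Compound at 100 µM for 2 min at pH 5.5. Read-out is percent inhibition of AM2 current, mean of three independent measurements.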

Data set [4] concerns MDCK. Put plainly: Cytotoxicity against MDCK cells after 48 hrs by neutral red uptake assay. The class given is cell-based, Canis lupus familiaris. To be noted: dog. In short, it runs like this: (§1)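 Serially diluted compound in serum-free DMEM for 48 h at 37 °C, 5% CO2. Neutral red 40 µg/mL for 4 h, absorbance read at 540 nm. CC50 from variable-slope dose-response fit.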
Data set [5] can be described thus: Selectivity index, ratio of CC50 for human A549 cells to EC50 for Influenza A virus A/Washington/29/2009 (H1N1). The class given is toxicity. To be noted: read-out: Ratio CC50/EC50.
The nature of data set [6]: Antiviral activity against Influenza A virus A/Texas/04/2009(H1N1) infected in MDCK cells expressing ST6Gal 1 preincubated with virus and cells for 30 mins followed viral infection measured after 2 to 3 days by naphthalene black dye-based plaque reduction assay. The class given is functional, cell-based. In general terms: Plaques are areas of infected cells; plaque reduction assays count them against a control.

Data set [7] in a line: Selectivity index, ratio of CC50 for human A549 cells to EC50 for Influenza A virus A/California/07/2009 (H1N1). The following applies: read-out: Ratio CC50/EC50. The class given is toxicity.
Data set [8] has as its system Influenza A virus. Kind of data set: Antiviral activity against Influenza A virus A/Switzerland/9715293/2013 (H3N2) infected in MDCK cells expressing ST6Gal 1 preincubated with virus and cells for 30 mins followed viral infection measured after 2 to 3 days by naphthalene black dye-based plaque reduction assay. Type of data set: functional, cell-based.
Data set [9] is described as follows: Selectivity index, ratio of CC50 for human A549 cells to EC50 for Influenza A virus A/Denmark/524/2009 (H1N1). Type of data set: toxicity. To be noted: read-out: Ratio CC50/EC50.
Data set [10] in a line: Selectivity index, ratio of CC50 for human A549 cells to EC50 for Influenza A virus A/Denmark/528/2009 (H1N1). To be noted: read-out: Ratio CC50/EC50. Type of data set: toxicity.
Data set [11] can be described thus: Antiviral activity against Influenza A virus A/Denmark/528/2009(H1N1) infected in MDCK cells expressing ST6Gal 1 preincubated with virus and cells for 30 mins followed viral infection measured after 2 to 3 days by naphthalene black dye-based plaque reduction assay. The class given is functional, cell-based.
Data set [12] in a line: Selectivity index, ratio of CC50 for human A549 cells to EC50 for Influenza A virus A/Texas/04/2009 (H1N1). Type of data set: toxicity. The following applies: read-out: Ratio CC50/EC50.
Data set [13] is described as follows: Selectivity index, ratio of CC50 for human A549 cells to EC50 for Influenza A virus A/Switzerland/9715293/2013 (H3N2). Type of data set: toxicity. The following applies: read-out: Ratio CC50/EC50.
A short description of data set [14]: Antiviral activity against Influenza A virus A/Washington/29/2009(H1N1) infected in MDCK cells expressing ST6Gal 1 preincubated with virus and cells for 30 mins followed viral infection measured after 2 to 3 days by naphthalene black dye-based plaque reduction assay. The class given is functional, cell-based. In short, it runs like this:
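Plaque reduction assay in MDCK cells expressing ST6Gal I instead of regular MDCK cells. Virus stocks were grown in MDCK cells with 2 µg/ml N-acetyl trypsin, harvested at 2 days and clarified, then titered by plaque assay on ST6Gal I-expressing MDCK cells.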

Data set [15] is described as follows: Selectivity index, ratio of CC50 for human A549 cells to EC50 for Influenza A virus A/WSN/33(H1N1). The following applies: read-out: Ratio CC50/EC50. The class given is toxicity.
Data set [16] has as its system A549. Put plainly: Cytotoxicity against human A549 cells after 48 hrs by neutral red uptake assay. Type of data set: cell-based. To be noted: a549, 48 h. The gist of the method:
as §1

Data set [17] is described as follows: Antiviral activity against Influenza A virus A/California/07/2009(H1N1) infected in MDCK cells expressing ST6Gal 1 preincubated with virus and cells for 30 mins followed viral infection measured after 2 to 3 days by naphthalene black dye-based plaque reduction assay. Type of data set: functional, cell-based.
Data set [18] has as its system Influenza A virus. Kind of data set: Antiviral activity against Influenza A virus A/Denmark/524/2009 (H1N1) infected in MDCK cells expressing ST6Gal 1 preincubated with virus and cells for 30 mins followed viral infection measured after 2 to 3 days by naphthalene black dye-based plaque reduction assay. The class given is functional, cell-based.

What is called EC50 is the concentration giving half of the maximal effect. High values mean a need for much substance, low ones an effect from little substance. Usually inhibition stands for the relative decrease from the control value, in per cent. A higher inhibition goes with a response far below the control. As usually defined, the CC50 is the concentration that lowers cell viability or growth by half. Low values mean harm at low concentration, high ones better tolerance by the cells. Turning to `C[Si](C)(c1ccccc1)c1ccc(CNC23CC4CC(CC(O)(C4)C2)C3)cc1`, the EC50 in data set [1] was 5.9 µM. The selectivity ratio in data set [2] was 2.3. Further, in [3], the inhibition stood at 33.6%. Further, in [4], the CC50 is 13.3 µM.
In the same order, the values of `C[Si](C)(C)c1ccc(CNC23CC4CC(CC(C4)C2)C3)cc1` are 4.8 µM, 1.7, 21.8% and 8 µM.
`CC(C)[Si](c1ccc(CNC23CC4CC(CC(O)(C4)C2)C3)cc1)(C(C)C)C(C)C` returned a half-maximal effective concentration (EC50) in data set [1] (Influenza A virus, MDCK) above 10 µM. The inhibition in [3] is 17.8%. Moreover, in data set [4], half-maximal cytotoxicity (CC50) was put at 11.4 µM.
The compound `CC(C)(C)c1ccc(CNC23CC4CC(CC(O)(C4)C2)C3)cc1` came in with an EC50 in data set [1] of 2.5 µM. Moreover, the selectivity ratio in data set [2] is 12.8. The compound further returned an inhibition in data set [3] of 22.3%. The cytotoxic concentration (CC50) in data set [4] was determined as 32 µM.
On the same counts, the results for `C[Si](C)(C)c1ccc(CNC23CC4CC(CC(C4)C2)C3)nc1` are 3.4 µM, 3, 5.9% and 10.3 µM.
For the compound `C[Si](C)(C)c1ccc(CNC23CC4CC(CC(O)(C4)C2)C3)cc1`, the selectivity ratio was 52.3 in data set [5]; 61 in data set [7]; 122 in [9]; 24.4 in [10]; 102 in [2]; 122 in data set [12]. Further, the selectivity ratio was determined as 105 in data set [13] and 183 in data set [15]. Also, the concentration for a half-maximal effect (EC50) in [6] was 0.6 µM; in data set [8], 0.7 µM; in [1] (Influenza A virus, MDCK), 0.4 µM; in [11], 3 µM; in data set [14], 1.4 µM; in data set [17], 1.2 µM. In addition, the EC50 in [18] amounted to 0.6 µM. In [3], this compound displayed an inhibition of 9.5%. Further, the values for the CC50 in data set [16] and in data set [4] were 73.2 µM and 40.7 µM, respectively.
Turning to `CC[Si](C)(C)c1ccc(CNC23CC4CC(CC(O)(C4)C2)C3)cc1`, in [3], the inhibition stood at 18.2%. This compound also yielded a CC50 in data set [4] of 21.8 µM.
`CC(C)(C)c1ccc(CNC23CC4CC(CC(C4)C2)C3)cc1` gave a half-maximal effective concentration (EC50) in data set [1] of 3.5 µM. The selectivity ratio in data set [2] is 3.7. Also, the inhibition in [3] was 9.9%. In [4], the CC50 came to 12.8 µM.
